Measured values published in ChEMBL document CHEMBL3351826, “Synthesis of pyrazolo[4,3-e][1,2,4]triazine sulfonamides, novel Sildenafil analogs with tyrosinase inhibitory activity” (Bioorg Med Chem, 2014).
In brackets after ≈: the same amount, converted by molar mass. Activity calls are given as the source filed them. The calls are words filed in the database; no cut-off is given here.

Legend:
[1] = species on record: Oryctolagus cuniculus; assay: Inhibition of rabbit platelet PDE5A using [3H]cGMP as substrate at 1 uM after 30 mins by scintillation proximity assay
In short: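 PDE5A isolated from rabbit platelets; tritium scintillation proximity assay in 50 mM Tris-HCl pH 7.5 with 8.3 mM MgCl2 and 1.7 mM EGTA. Compounds tested at 1 µM from DMSO stock, final DMSO <1%. Enzyme limited to ≤15% substrate hydrolysis. Duplicates. % inhibition = [1 − (CPM sample − blank)/(CPM water control − blank)] × 100.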

[2] = tested on: Leptosphaeria sacchari; assay: Inhibition of Leptosphaeria sacchari tyrosinase using L-DOPA as substrate assessed as remaining activity at 0.3 mg/ml incubated for 10 mins prior to substrate addition […] by spectrophotometry
[3] = Inhibition of Leptosphaeria sacchari tyrosinase using L-DOPA as substrate incubated for 10 mins prior to substrate addition […] by spectrophotometry
[4] = tested on: Leptosphaeria sacchari; assay: Inhibition of Leptosphaeria sacchari tyrosinase using L-DOPA as substrate at 0.3 mg/ml incubated for 10 mins prior to substrate addition […] by spectrophotometry
[5] = tested on: Leptosphaeria sacchari; assay: Inhibition of Leptosphaeria sacchari tyrosinase using L-DOPA as substrate at 0.1 mM incubated for 10 mins prior to substrate addition […] by spectrophotometry
[6] = tested on: Leptosphaeria sacchari; assay: Inhibition of Leptosphaeria sacchari tyrosinase using L-DOPA as substrate at 1 mM incubated for 10 mins prior to substrate addition […] by spectrophotometry

For `CCOc1ccc(S(=O)(=O)N2CCN(C)CC2)cc1-c1nnc2c(n1)c(C)nn2C`, the inhibition [1] was 6%, the Activity [2] was 41.2% and the IC50 [3] was 110 µg/mL (≈ 255 µM). The inhibition [4] was 58.8%.
Work on `CCOc1ccc(S(=O)(=O)N2CCNCC2)cc1-c1nnc2c(n1)c(C)nn2C` yielded an inhibition [1] of 26.5%, an Activity [2] of 29.5% and an IC50 [3] of 80 µg/mL (≈ 192 µM). It also gave an inhibition [4] of 70.5%.
`CCOc1ccc(S(=O)(=O)NCCN2CCOCC2)cc1-c1nnc2c(n1)c(C)nn2C` gave an inhibition [1] of 13.3%, an Activity [2] of 37.9% and an IC50 [3] of 150 µg/mL (≈ 325 µM). For the same compound, the inhibition [4] was 62.1%.
With `CCOc1ccc(S(=O)(=O)NCCO)cc1-c1nnc2c(n1)c(C)nn2C` the Activity [2] was 60.5%, the IC50 [3] was 100 µg/mL (≈ 255 µM) and the inhibition [4] was 39.5%.
Work on `CCCc1nn(C)c2nnc(-c3cc(S(=O)(=O)N4CCN(C)CC4)ccc3OCC)nc12` yielded an inhibition [1] of 5.8%, an Activity [2] of 42.9% and an IC50 [3] of 120 µg/mL (≈ 261 µM). For the same compound, the inhibition [4] was 57.1%.
Work on `CCOc1ccc(S(=O)(=O)N2CCN(C)CC2)cc1-c1nnc2nn(C)c(C)c2n1` yielded an inhibition [1] of 0%, an Activity [2] of 45.2% and an IC50 [3] of 140 µg/mL (≈ 324 µM). The inhibition [4] was 54.8%.
`CCOc1ccc(S(=O)(=O)N(CC)CC)cc1-c1nnc2c(n1)c(C)nn2C` gave an inhibition [1] of 16.4%, an Activity [2] of 31.7% and an IC50 [3] of 120 µg/mL (≈ 297 µM). For the same compound, the inhibition [4] was 68.3%.
`CCOc1ccc(S(=O)(=O)NCCNS(=O)(=O)c2ccc(OCC)c(-c3nnc4c(n3)c(C)nn4C)c2)cc1-c1nnc2c(n1)c(C)nn2C` gave an inhibition [1] of 28.1%, an Activity [2] of 20.2% and an IC50 [3] of 900 µg/mL (≈ 1250 µM). For the same compound, the inhibition [4] was 79.7%.
Compound `CCCc1nn(C)c2c(=O)[nH]c(-c3cc(S(=O)(=O)N4CCN(C)CC4)ccc3OCC)nc12` has an inhibition [1] of 98.9%.
With `CCOc1ccc(S(=O)(=O)N2CCOCC2)cc1-c1nnc2c(n1)c(C)nn2C` the inhibition [1] was 0%, the Activity [2] was 48.6% and the IC50 [3] was 150 µg/mL (≈ 358 µM). It also gave an inhibition [4] of 51.4%.
With `CCOc1ccc(S(=O)(=O)NCCN)cc1-c1nnc2c(n1)c(C)nn2C` the inhibition [1] was 0%, the Activity [2] was 3.7% and the IC50 [3] was 70 µg/mL (≈ 179 µM). For the same compound, the inhibition [4] was 96.3%.
`CCOc1ccc(S(=O)(=O)N2CCCC2)cc1-c1nnc2c(n1)c(C)nn2C` showed an inhibition [1] of 24.1%, an Activity [2] of 39.6% and an IC50 [3] of 90 µg/mL (≈ 224 µM). It also gave an inhibition [4] of 60.4%.
`CCOc1ccc(S(=O)(=O)N2CCCNCC2)cc1-c1nnc2c(n1)c(C)nn2C` showed an inhibition [1] of 0.6%, an Activity [2] of 33.5% and an IC50 [3] of 100 µg/mL (≈ 232 µM). For the same compound, the inhibition [4] was 62.1%.
With `CCOc1ccc(S(=O)(=O)N2CCCCC2)cc1-c1nnc2c(n1)c(C)nn2C` the inhibition [1] was 29.5%, the Activity [2] was 40.2% and the IC50 [3] was 120 µg/mL (≈ 288 µM). For the same compound, the inhibition [4] was 59.8%.
`CCOc1ccc(S(=O)(=O)N2CCCN(S(=O)(=O)c3ccc(OCC)c(-c4nnc5c(n4)c(C)nn5C)c3)CC2)cc1-c1nnc2c(n1)c(C)nn2C` showed an inhibition [1] of 26.7%.
`CCOc1ccc(S(=O)(=O)N2CCN(S(=O)(=O)c3ccc(OCC)c(-c4nnc5c(n4)c(C)nn5C)c3)CC2)cc1-c1nnc2c(n1)c(C)nn2C` gave an inhibition [1] of 11.4%.
For `c1nnc2[nH]ncc2n1`, the inhibition [5] was 48% and the inhibition [6] was “Active”.
